Source: ChEMBL document CHEMBL4689842, “EUbOPEN Chemogenomics Library wave 1” (2021)

What was measured:
Fibroblast = test: Incucyte cell viability with human fibroblast; assay type: toxicity, cell-based; conditions: 10 µM, compound concentration 10 uM; also: filed as whole numbers so only -1 and 0 and 1 occur
HEK-293T = test: Multiplex assay against HEK293T; assay type: toxicity, cell-based; conditions: human;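 as to Population Tubulin-Different-Phenotype (%): share of the cells with healthy nuclei that show this phenotype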
Method in brief: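 Cells were classed with CellPathfinder machine-learning gating, first as Hoechst high-intensity objects or normal cells, then (normal cells) as healthy, pyknosed or fragmented nuclei, and finally (pyknosed cells) as mitotic or apoptotic. Staining of live cells at seeding used Hoechst33342, BioTracker Green Microtubule Cytoskeleton Dye, MitoTracker Red and Annexin V Alexa Fluor 680, with imaging on a CQ1 microscope at 37°C and 5% CO2 after compound addition. Tubulin, mitochondrial-mass and membrane-permeability phenotypes are per cents of healthy-nucleus cells.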

[1] = 12 h, 1 µM, compound concentration 1 uM, replicate 1
[2] = 12 h, 1 µM, compound concentration 1 uM, replicate 2
[3] = 12 h, 10 µM, compound concentration 10 uM, replicate 1
[4] = 12 h, 10 µM, compound concentration 10 uM, replicate 2
[5] = 24 h, 1 µM, compound concentration 1 uM, replicate 1
[6] = 24 h, 1 µM, compound concentration 1 uM, replicate 2

Cc1c(P(=S)(c2ccccc2)c2ccccc2)n2ccccc2[n+]1C/C=C/c1ccccc1.[Br-]
Growth Rate (Fibroblast; 0 h, replicate number 1, timepoint 0 hours): 0 | Growth Rate (Fibroblast; 6 h, replicate number 1, timepoint 6 hours): 0 | Growth Rate (Fibroblast; 12 h, replicate number 1, timepoint 12 hours): 0 | Growth Rate (Fibroblast; 18 h, replicate number 1, timepoint 18 hours): 0 | Growth Rate (Fibroblast; 24 h, replicate number 1, timepoint 24 hours): 0 | Population Apoptotic (%) (HEK-293T; [1]): 65% | Population Fragmented Nuclei (%) (HEK-293T; [1]): 12% | Population Healthy Nuclei (%) (HEK-293T; [1]): 24% | Population Hoechst High Intensity Objects (%) (HEK-293T; [1]): 17% | Population Membrane Permeable-Phenotype (%) (HEK-293T; [1]): 6% | Population Mitochondria Different-Phenotype (%) (HEK-293T; [1]): 93% | Population Mitotic Cells (%) (HEK-293T; [1]): 34% | Population Normal (%) (HEK-293T; [1]): 82% | Population Pyknosed Nuclei (%) (HEK-293T; [1]): 62% | Population Tubulin-Different-Phenotype (%) (HEK-293T; [1]): 83% | Total Cell Count (HEK-293T; [1]): 211 | Population Apoptotic (%) (HEK-293T; [2]): 86% | Population Fragmented Nuclei (%) (HEK-293T; [2]): 6% | Population Healthy Nuclei (%) (HEK-293T; [2]): 30% | Population Hoechst High Intensity Objects (%) (HEK-293T; [2]): 5% | Population Membrane Permeable-Phenotype (%) (HEK-293T; [2]): 0% | Population Mitochondria Different-Phenotype (%) (HEK-293T; [2]): 87% | Population Mitotic Cells (%) (HEK-293T; [2]): 13% | Population Normal (%) (HEK-293T; [2]): 94% | Population Tubulin-Different-Phenotype (%) (HEK-293T; [2]): 77% | Total Cell Count (HEK-293T; [2]): 138 | Population Apoptotic (%) (HEK-293T; [3]): 34% | Population Fragmented Nuclei (%) (HEK-293T; [3]): 31% | Population Healthy Nuclei (%) (HEK-293T; [3]): 2% | Population Hoechst High Intensity Objects (%) (HEK-293T; [3]): 21% | Population Membrane Permeable-Phenotype (%) (HEK-293T; [3]): 14% | Population Mitochondria Different-Phenotype (%) (HEK-293T; [3]): 28% | Population Mitotic Cells (%) (HEK-293T; [3]): 65% | Population Normal (%) (HEK-293T; [3]): 78% | Population Pyknosed Nuclei (%) (HEK-293T; [3]): 65% | Population Tubulin-Different-Phenotype (%) (HEK-293T; [3]): 100% | Total Cell Count (HEK-293T; [3]): 398 | Population Apoptotic (%) (HEK-293T; [4]): 82% | Population Fragmented Nuclei (%) (HEK-293T; [4]): 9% | Population Healthy Nuclei (%) (HEK-293T; [4]): 6% | Population Hoechst High Intensity Objects (%) (HEK-293T; [4]): 14% | Population Membrane Permeable-Phenotype (%) (HEK-293T; [4]): 0% | Population Mitochondria Different-Phenotype (%) (HEK-293T; [4]): 54% | Population Mitotic Cells (%) (HEK-293T; [4]): 17% | Population Normal (%) (HEK-293T; [4]): 85% | Population Pyknosed Nuclei (%) (HEK-293T; [4]): 84% | Population Tubulin-Different-Phenotype (%) (HEK-293T; [4]): 90% | Total Cell Count (HEK-293T; [4]): 192 | Population Apoptotic (%) (HEK-293T; [5]): 62% | Population Fragmented Nuclei (%) (HEK-293T; [5]): 20% | Population Healthy Nuclei (%) (HEK-293T; [5]): 18% | Population Hoechst High Intensity Objects (%) (HEK-293T; [5]): 19% | Population Membrane Permeable-Phenotype (%) (HEK-293T; [5]): 3% | Population Mitochondria Different-Phenotype (%) (HEK-293T; [5]): 90% | Population Mitotic Cells (%) (HEK-293T; [5]): 37% | Population Normal (%) (HEK-293T; [5]): 80% | Population Pyknosed Nuclei (%) (HEK-293T; [5]): 61% | Population Tubulin-Different-Phenotype (%) (HEK-293T; [5]): 87% | Total Cell Count (HEK-293T; [5]): 217 | Population Apoptotic (%) (HEK-293T; [6]): 88% | Population Fragmented Nuclei (%) (HEK-293T; [6]): 6% | Population Healthy Nuclei (%) (HEK-293T; [6]): 41% | Population Hoechst High Intensity Objects (%) (HEK-293T; [6]): 7% | Population Membrane Permeable-Phenotype (%) (HEK-293T; [6]): 0% | Population Mitochondria Different-Phenotype (%) (HEK-293T; [6]): 98% | Population Mitotic Cells (%) (HEK-293T; [6]): 11% | Population Normal (%) (HEK-293T; [6]): 92%
